Assay outcomes from PubChem.
Only some compounds are listed: those with a hit (about 0.7% of all), similar ones and a draw of the others.
Rce1 inh = yeast Rce1p protease inhibitors, primary screen, biochemical, fluorescence, cell-free homogeneous | yeast membranes, quenched prenylated peptide cleavage fluorescence | calls only | hit rate 0.27% among 290,000 | AID 2563, 2010;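 active = fall in fluorescence gain of 50% or more versus controls, with final raw signal at or below 3038400; inconclusive = same 50% fall but final raw signal above 3038400; inactive = fall in fluorescence gain under 50%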;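 note: plate controls were neutral control wells for no effect and wells lacking membranes for full effect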
HSV augment = enhancers of HSV replication in host cells, fold increase, host cell viability; HSV replication augmentation in cells; maximum fold increase; hit rate 0.005% among 220,000; in the data active = maximum fold increase above about 1.5; inconclusive = no clear call, values can overlap the other calls; tested in PC3 cells
STK33 kinase inh = inhibitors of purified STK33 kinase, primary screen, biochemical, ADP-Glo luminescence, homogeneous, cell-free. Serine/threonine-protein kinase 33 (Homo sapiens), Q9BYT3. MBP phosphorylation. inhibition, % at 10 µM. hit rate 0.073% among 320,000;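 active = inhibition at or above 25%, using the most active replicate where run in duplicate; inactive = inhibition below 25%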
Target sequence (Q9BYT3 whole entry, looked up): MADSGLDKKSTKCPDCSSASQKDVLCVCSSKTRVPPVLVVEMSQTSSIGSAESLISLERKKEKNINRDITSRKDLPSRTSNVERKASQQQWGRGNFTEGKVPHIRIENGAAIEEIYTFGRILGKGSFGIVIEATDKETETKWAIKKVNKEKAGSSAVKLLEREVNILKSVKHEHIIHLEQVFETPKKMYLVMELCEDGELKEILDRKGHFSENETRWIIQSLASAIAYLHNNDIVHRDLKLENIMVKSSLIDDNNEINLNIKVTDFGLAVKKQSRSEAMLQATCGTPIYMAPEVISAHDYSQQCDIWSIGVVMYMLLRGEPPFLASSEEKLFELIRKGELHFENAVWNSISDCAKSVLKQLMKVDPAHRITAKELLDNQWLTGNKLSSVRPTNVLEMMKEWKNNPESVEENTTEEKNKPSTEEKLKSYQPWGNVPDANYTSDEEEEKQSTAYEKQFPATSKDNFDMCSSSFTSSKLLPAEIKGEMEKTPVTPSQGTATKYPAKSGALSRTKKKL
GSK3beta inhib = human GSK3beta kinase inhibitors, primary screen, biochemical, cell-free homogeneous, HTS | AID 2097, 2009 | Glycogen synthase kinase-3 beta (Homo sapiens), P49841 | GST-GSK3beta kinase, ADP-Glo luminescence, 60 min; hits give low values | hit rate 0.038% among 300,000 | activity score (negative = inhibition), % at 10 µM;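 active = more than half of replicate wells score below -50%, meaning over 50% inhibition versus plate controls; inconclusive = some replicates but at most half score below -50%; inactive = no replicate scores below -50%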;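 note: 0% = median DMSO wells and -100% = median GW8510 positive control wells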
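test system = GST-tagged human GSK3beta kinase, cell-free | reagent = 25 µM ATP with peptide substrate | dosing = one dose of 10 µM per compound | schedule = 60 min reaction, RT | detection = luminescent ADP-Glo measurement of ADP formed | control set = DMSO neutral wells and GW8510 at 20 µM as positive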
GSK3 alpha inh = blockers of GSK3A enzyme activity – biochemical, luminescence, cell-free homogeneous, HTS, primary screen; Glycogen synthase kinase-3 alpha (Homo sapiens), P49840; GSK-3 alpha kinase, ADP-Glo luminescence, 60 min; inhibition, % at 10 µM; hit rate 0.1% among 320,000; AID 2650, 2010;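 active = more than half of replicates show inhibition above 20%; inconclusive = some but at most half of replicates above 20% inhibition; inactive = no replicate shows inhibition above 20%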;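 note: GST-tagged GSK-3 alpha with peptide substrate and 25 µM ATP; 0% = DMSO neutral wells and 100% = GW8510 positive control wells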
Lipid droplet = inhibitors of hepatocyte lipid droplet formation, primary screen, imaging, high-throughput imaging, BODIPY stain; inhibition, % at 6.5 µM; hit rate 0.4% among 240,000; AML12 mouse hepatocytes, oleate lipid droplets;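 active = lipid droplet intensity inhibited by at least 50%, with more than 500 cells counted; inconclusive = wells with under 300 cells, treated as cytotoxic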
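Material – mouse AML12 hepatocyte cell line, fixed after treatment · Compound dosing – one dose, 6.5 µM compound · Times – compound with oleate, overnight · Measured by – Image-based BODIPY and DAPI two-channel analysis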
Lipid drop inh = hepatocyte lipid droplet accumulation inhibitors, confirmation, imaging, AML12 mouse hepatocytes, single concentration, high-content | hit rate 65% among 870 | BODIPY lipid droplet imaging; droplets induced with 100 µM oleic acid | shares compounds with Lipid droplet | inhibition, % at 5.2 µM;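 active = inhibition of lipid droplet metric at least 50%, with more than 300 cells in each of four replicates; inconclusive = wells under 300 cells, flagged as toxic or low count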;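 note: plate controls were DMSO with oleic acid for no effect and 5 µM Triacsin-C for full effect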
AML12 tox img = AML12 hepatocyte cytotoxicity, counter-screen for hepatic lipid droplet formation project, imaging, DAPI nuclear morphology imaging. hit rate 3% among 870. AML12 mouse hepatocytes; hits give high values; cells fed 100 µM oleate overnight. z-score at 5 µM. AID 463200, 2010. shares compounds with Lipid droplet; in the data active = z-score above about 6.3;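 note: compound exposure lasted overnight at 37 °C before fixation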
AML12 tox ATP = AML12 hepatocyte cytotoxicity, confirmation, cytotoxicity control for hepatic lipid droplet formation project, cell-based, single concentration; shares compounds with Lipid droplet; AML12 mouse hepatocyte viability, ATP luminescence; cells loaded with 100 µM oleic acid; cytotoxicity, % at 50 µM; 530 tested, under 10 active;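 active = cytotoxicity above 50% in each of four replicates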;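 note: compound exposure lasted overnight at 37 °C before the ATP read; 0% = DMSO-treated cells and 100% = wells with no cells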
An asterisk follows results filed as active; i = inactive; ? = inconclusive; . = no result shown.

SMILES	Rce1 inh	HSV augment	STK33 kinase inh	GSK3beta inhib	GSK3 alpha inh	Lipid droplet	Lipid drop inh	AML12 tox img	AML12 tox ATP
Cc1ccccc1C(=O)NC1CCN(Cc2nnnn2C2CCCC2)CC1	i	i	0	1	-3	63*	31	-0.19	.
C#CCn1c(-c2cccs2)nc2ccccc21	i	i	0	1	2	-3	.	.	.
CCCN1C(=O)/C(=C2/C=Cc3ccccc3N2CC)SC1=S	i	i	-1	-3	1	85*	105*	-0.13	13
CS(=O)(=O)c1ccc(C(=O)OCC(=O)NC(=O)Cc2ccccc2)cc1	i	.	-1	4	0	.	.	.	.
O=C1c2ccccc2C(=O)C1c1ccc(O)cc1	.	i	2	-4	3	1	.	.	.
CCCCOc1ccc(C(=O)Nc2cc(C)c(OCC(=O)N3CCOCC3)c(C)c2)cc1	i	i	0	-4	-3	93*	96*	0.34	45
Cc1ccc2nc(-c3ccc(NC(=O)CSCC(=O)O)cc3)sc2c1	i	i	1	-1	7	-5	.	.	.
Cc1ccccc1OC1=NS(=O)(=O)c2ccccc21	i	i	1	-1	-1	-6	.	.	.
C=CCOC(=O)C1=C(C)NC(=O)NC1c1cc2c(cc1Br)OCO2 (stereo unspecified)	i	.	-2	6	7	-4	.	.	.
CCC(C)(C)NC(=O)C(c1ccc(OC)cc1)N(CC1CCCO1)C(=O)CCC(=O)Nc1cc(C)on1 (stereo unspecified)	.	i	0	.	-3	79*	91*	-0.48	11
O=c1c(C/C=C/c2ccccc2)c(O)ccn1CCc1c[nH]c2ccccc12	i	i	0	0	-1	60*	105*	-0.19	13
Cc1cc(C)n(-c2nc3c(c(=O)[nH]c(=O)n3C)n2CC(O)COc2ccc(Cl)cc2Cl)n1 (stereo unspecified)	i	i	-1	1	-14	52*	-16	0.69	.
Cc1cc(C)nc(NCCO)n1	i	i	0	1	-4	81*	30	-0.23	.
COc1ccc(C2(c3ccc(OC)cc3)NC(=O)N(CC(=O)Nc3ccccc3C)C2=O)cc1	i	.	0	0	.	60*	104*	-0.77	11
CC(C)C(C)(C#N)NC(=O)CSc1nc2scc(-c3ccc(F)cc3)c2c(=O)n1Cc1ccccc1 (stereo unspecified)	i	i	-2	3	-2	105*	113*	-0.29	.
COc1ccc(-c2cnc(SCC(=O)Nc3nc(C(C)(C)C)cs3)n2Cc2ccco2)cc1	i	i	-1	2	2	64*	94*	1.4	-32
COc1ccc(CCNC(=O)Cc2ccc(OC)c(OC)c2)cc1OC	i	i	0	0	-2	-5	.	.	.
CCN(CC)Cc1c(C(=O)N/N=C/c2ccco2)nnn1-c1nonc1N	i	.	-1	-42	.	-7	.	.	.
CCCS(=O)(=O)N1CCCC(C(=O)NCCc2cccc(C)c2)C1 (stereo unspecified)	i	.	0	1	1	-10	.	.	.
COc1ccc(C(C#N)N2CCOCC2)cc1 (stereo unspecified)	i	i	1	-1	-2	53*	26	-1.1	.
COCCn1cnc2c(c1=O)c1nc3ccccc3nc1n2/N=C/c1ccc(OC)c(OC)c1	i	i	-1	4	4	53*	5	0.69	.
Cc1ccccc1C(=O)c1cccn1CC(=O)NC(C)c1ccc2c(c1)OCCO2 (stereo unspecified)	i	i	-1	2	-1	-6	.	.	.
CCOC(=O)C1CCCN(C(=S)Nc2cccc(Cl)c2)C1 (stereo unspecified)	i	i	0	11	0	-15	.	.	.
CSc1nc2ccccc2n1CC(=O)Nc1c(C)cccc1C	i	i	-1	-4	2	55*	50	0.047	.
Cc1nc(N2CCC(C)CC2)c2c(C)c(C(=O)Nc3ccc(C(F)(F)F)cc3)sc2n1	i	i	.	-3	.	0	.	.	.
SMILES	Rce1 inh	HSV augment	STK33 kinase inh	GSK3beta inhib	GSK3 alpha inh	Lipid droplet	Lipid drop inh	AML12 tox img	AML12 tox ATP
CCOc1ccc(CCNC(=O)Cn2nc(C)c3c(C)n(-c4ccccc4)nc3c2=O)cc1OCC	i	.	1	2	-2	91*	93*	-0.62	8
CSc1ccccc1NC(=O)C1=CC(c2cccs2)=NS(=O)(=O)N1C	i	.	-1	-1	2	74*	105*	0.14	14
COc1cc(C(=S)N2CCOCC2)cc(OC)c1OC(=O)c1ccccc1[N+](=O)[O-]	i	.	-1	-2	3	56*	30	-0.23	.
CCN(CC(=O)Nc1c(F)cccc1F)C(=O)CCCc1c[nH]c2ccccc12	i	.	0	-1	-2	82*	105*	-0.5	8
CCOc1ccc(C(=O)NCC(=O)NC(C)CCc2ccccc2)cc1OCC (stereo unspecified)	i	.	-1	2	.	75*	106*	1.1	16
Cc1c2c(n3c(nc4ccccc43)c1C#N)N(CCN(C)C)CC2	i	i	3	3	29	-9	.	.	.
COc1ccnc(N=CNOCc2cccc(C(F)(F)F)c2)c1C#N	i	i	1	0	1	-4	.	.	.
Cc1onc(-c2ccccc2Cl)c1C(=O)N[C@@H](C)c1ccccc1	i	.	-1	-1	2	.	.	.	.
COc1cccc(CNC(=O)CSc2nc3ccc(C)cc3[nH]2)c1	i	.	0	2	0	.	.	.	.
O=[N+]([O-])c1c(Nc2ccccc2)ccc2nonc12	i	i	1	0	-1	-17	.	.	.
COc1ccc(-c2c/c(=N\c3nc(-c4ccccc4)c(C)s3)c3ccccc3o2)cc1O	i	i	-1	0	-2	58*	-20	23*	.
